Published values from different studies.
Compare with care: the assays were run in different laboratories.

SMILES	system	conditions	bioavailability [%]
N[C@@H](CSSC[C@H](N)C(=O)O)C(=O)O	Kunming mouse, plasma	oral, 25 mg/kg	18.6
CC(C)(NC(=O)O[C@@H]1CN2CCC1CC2)c1csc(-c2ccc(F)cc2)n1	CD-1 mouse, plasma	oral, 10 mg/kg	74
NC[C@@H]1O[C@H](O[C@H]2[C@@H](O)[C@H](O[C@@H]3[C@@H](O)[C@H](N)C[C@H](N)[C@H]3O[C@H]3O[C@H](CO)[C@@H](O)[C@H](O)[C@H]3N)O[C@@H]2CO)[C@H](N)[C@@H](O)[C@@H]1O	male BALB/c mouse, plasma	oral, 500 mg/kg	0.3
Oc1ccc(C(c2ccc(O)cc2)(C(F)(F)F)C(F)(F)F)cc1	mouse, plasma	oral, 34 mg/kg, single dose	3 to 6
O=C(NCCN1CCCC1)c1cc(-c2ccc(CN3CCOCC3)cc2)nc2ccc(F)cc12	female NMRI mouse, blood	oral, 3 mg/kg	74
COc1ccc2nccc(N3CCc4c(cc(Cn5ccnc5)cc4-c4cn(C)nc4C(F)(F)F)C3=O)c2c1	male CD-1 mouse, plasma	oral, 10 mg/kg	34
O=C(Nc1nccs1)C(c1cc(F)ccc1O)N1Cc2ccccc2C1=O (centres unmarked)	mouse, plasma	oral, 20 mg/kg	26
Oc1ccc(-c2nc(-c3ccc(Oc4ccc(C(F)(F)F)cc4)cc3)no2)cc1	female CD-1 mouse, plasma	oral, 50 mg/kg	100
O=C(NCC1CC1)c1cc(N2CC[C@H](O)C2)nc(N2CCC[C@@H](c3ccccc3)C2)n1	mouse, plasma	oral, 10 mg/kg	25
CN1CCc2c(c3ccccc3n2Cc2ccc(C(=O)NO)cc2)C1	male CD-1 mouse, plasma	oral, 30 mg/kg	~6
O=[N+]([O-])c1cccc2[nH]c(CNc3nc(N4CCOCC4)nc4c3ncn4-c3ccsc3)nc12	mouse, plasma	intravenous, 1 mg/kg	0
COc1cc2ccccc2cc1C(=O)NC(=S)Nc1ccc(-c2nc3ccccc3[nH]2)cc1	mouse, plasma	oral, 5 mg/kg	< 1
COc1nc2[nH]c(C(F)(F)F)nc2nc1Nc1ccc(OC(F)(F)F)cc1F	C57BL/6 mouse, plasma	oral, 10 mg/kg	21
CC[C@H](C)[C@@H]1NC(=O)[C@@](C)(NC(=O)[C@H](CCCNC(=N)N)NC(=O)[C@H](CC(C)C)NC(=O)[C@@H](NC(=O)[C@H](CCC(N)=O)NC(=O)[C@H](CC(C)C)NC(C)=O)[C@@H](C)O)CCCC=CCCC[C@@](C)(C(=O)N[C@@H](CC(C)C)C(=O)N[C@@H](Cc2ccc3ccccc3c2)C(N)=O)NC(=O)[C@H](CCCNC(=N)N)NC(=O)[C@H](CCC(N)=O)NC1=O	male BALB/c mouse, plasma	intramuscular, 5 mg/kg	20.6
Cc1ccc2cncc(N3CCc4c(cc(Cn5ccnc5)cc4-c4cn(C)nc4C(F)(F)F)C3=O)c2c1	male CD-1 mouse, plasma	oral, 50 mg/kg	56
Nc1ccc(-c2ccc3ncc4ccc(=O)n(-c5cccc(C(F)(F)F)c5)c4c3c2)cn1	male Swiss mouse, plasma	oral, 10 mg/kg	54
CCc1ccc(Cc2cc([C@@H]3O[C@H](CO)[C@@H](O)[C@H](O)[C@H]3O)cc3c2CCC3)cc1	male C57BL/6 mouse, plasma	oral, 0.3 mg/kg	> 100
C=CC(=O)Nc1cccc(Nc2nc(Nc3ccc(N4CCN(C(C)=O)CC4)cc3OC)ncc2C(F)(F)F)c1	female mouse, plasma	oral, 20 mg/kg	65
CCc1cc(OC)c2nccc(N3CCc4c(cc(Cn5ccnc5)cc4-c4cn(C)nc4C(F)(F)F)C3=O)c2c1	male CD-1 mouse, plasma	oral, 150 mg/kg	135
COc1nc(-c2cc(C)c(N[C@@H](C)c3c(F)cc(F)cc3F)nn2)ccc1-n1cnc(C)c1	male CD-1 mouse, plasma	oral, 5 mg/kg, single dose	63.7
CNC(=O)c1cc(OC)cc2c(N3CCc4c(cc(Cn5ccnc5)cc4-c4cn(C)nc4C(F)(F)F)C3=O)ccnc12	male CD-1 mouse, plasma	oral, 50 mg/kg	263
Cc1c(C(=O)Nc2ccccc2)sc(N)c1C(N)=O	male CD-1 mouse, plasma	oral, 10 mg/kg	34
OC[C@H]1O[C@@H](c2ccc(Cl)c(Cc3ccc(O[C@H]4CCOC4)cc3)c2)[C@H](O)[C@@H](O)[C@@H]1O	CD-1 mouse, plasma	oral, 10 mg/kg	25.6
CCc1cc(C(=O)NC)c2nccc(N3CCc4c(cc(Cn5ccnc5)cc4-c4cn(C)nc4C(F)(F)F)C3=O)c2c1	male CD-1 mouse, plasma	oral, 150 mg/kg	252
CC(C)(C)c1cc(NC(=O)Nc2ccc(Oc3ccnc4[nH]c(=O)cnc34)cc2F)n(-c2ccccc2)n1	BALB/c mouse, plasma	oral, 10 mg/kg	54
CN[C@@H](C)C(=O)N[C@H]1CN(C(=O)CC(C)C)CC[C@H]2CC[C@@H](C(=O)NC(c3ccccc3)c3ccccc3)N2C1=O	SCID mouse, plasma	oral, 100 mg/kg, tumour-bearing	42.7
